In paper PMC8313742 (Molecular Metabolism, 2021):

Key:
[1] = test system: Zucker diabetic fatty (fa/fa; ZDF) rats; assay: 8-week intervention study in ZDF rats; assay type: in vivo, rat; conditions: for tAUC, BW / tAUC, FI / Epididymal AT / Inguinal AT / Perirenal AT: n = 10, mean ± SEM; for Epididymal AT / Inguinal AT / Perirenal AT: study end; for HbA1c levels compared to vehicle / OGTT blood glucose iAUC compared to vehicle: KBP-066 […] q.d.; for HbA1c levels compared to vehicle: KBP-066A 1.5 and 3 nmol/kg q.3.d.; for vehicle-corrected reduction in HbA1c at the end of the study: dose not given; for OGTT blood glucose iAUC compared to vehicle: OGTT 1 g/kg after seven weeks, KBP-066A 0.75 and 3 nmol/kg q.3.d.
[2] = test system: AMY3R cell line; assay type: binding, human; conditions: competition with […] 125I-sCT, AMY3R cells, triplicates
[3] = test system: obese male Sprague Dawley rats (HFD); assay: Acute food intake and body weight after single s.c. injection; assay type: in vivo, rat; conditions: HFD SD rats; for body weight change after single injection: single s.c. 3 nmol/kg, 96-hour profile, n = 4
Outline: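 Male Sprague Dawley rats on 60 kcal% fat diet from 5–6 weeks of age were used when obese (>500 g). They were allocated by body weight and given a single s.c. injection at time 0. Food intake and body weight were recorded daily for 96–144 h. tAUC (0–96 h) was calculated. n = 4–10 per group. One-way ANOVA with Tukey versus vehicle; mean ± SEM.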

[4] = test system: HFD Sprague Dawley rats; assay: Chronic 4-week study in high-fat diet-fed Sprague Dawley rats; assay type: in vivo, rat; conditions: for tAUC, BW / tAUC, FI / Epididymal AT / Inguinal AT / Perirenal AT: 4 weeks, n = 6, mean ± SEM; for Epididymal AT / Inguinal AT / Perirenal AT: study end
Outline: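 Male Sprague Dawley rats fed 60 kcal% fat diet from 5–6 weeks old for 20 weeks were randomized by body weight (n = 6). Dosing was s.c. saline or test compound q.3.d. for 4 weeks. Body weight and food intake were taken daily, and tAUC calculated. Terminal OGTT (2 g/kg, 4 mL/kg p.o.) was run after 14-h fast, 24 h post-dose, with glucose iAUC. Epididymal, perirenal and inguinal fat were weighed.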

[5] = test system: obese male Sprague Dawley rats (HFD); assay: Acute gastric emptying rate; assay type: in vivo, rat; conditions: plasma acetaminophen, n = 8
Outline: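 Obese HFD-fed male Sprague Dawley rats were fasted overnight, then given s.c. test compound plus oral glucose bolus and acetaminophen at time 0. Tail-vein EDTA blood was taken at 0, 30, 60, 120 and 240 min. Plasma acetaminophen by ELISA served as gastric emptying estimate, expressed as % of vehicle. n = 8. One-way ANOVA/Tukey at 60 and 240 min; Kruskal–Wallis/Dunn at 30 and 120 min.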

[6] = biological target: T1, Amylin 3 receptor (AMY3R; CHO K1 CALCR RAMP3) (Homo sapiens, UniProt O60896+P30988); assay: PathHunter β-arrestin recruitment reporter assay, amylin receptor; assay type: cell-based; conditions: 10% FBS (Table S1)
T1 sequence (P30988 25-474): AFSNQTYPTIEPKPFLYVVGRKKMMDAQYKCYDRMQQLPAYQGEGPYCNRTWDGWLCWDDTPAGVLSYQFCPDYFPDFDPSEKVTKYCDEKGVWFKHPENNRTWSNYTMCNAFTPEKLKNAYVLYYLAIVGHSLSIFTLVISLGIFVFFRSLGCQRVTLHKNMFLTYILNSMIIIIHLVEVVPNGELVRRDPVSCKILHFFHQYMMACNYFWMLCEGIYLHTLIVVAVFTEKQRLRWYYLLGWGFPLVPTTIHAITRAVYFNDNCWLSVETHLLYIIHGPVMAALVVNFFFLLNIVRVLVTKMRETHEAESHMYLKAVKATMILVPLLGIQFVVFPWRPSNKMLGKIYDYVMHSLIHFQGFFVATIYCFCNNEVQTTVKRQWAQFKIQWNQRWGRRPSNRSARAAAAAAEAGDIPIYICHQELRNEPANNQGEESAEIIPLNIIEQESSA
T1 sequence (O60896 24-148 partner): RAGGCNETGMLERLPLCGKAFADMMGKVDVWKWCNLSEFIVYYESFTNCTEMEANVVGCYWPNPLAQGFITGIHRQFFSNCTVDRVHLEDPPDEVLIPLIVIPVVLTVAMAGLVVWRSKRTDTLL

[7] = 0.75 nmol/kg s.c. q.3.d., 8 weeks
[8] = single s.c. 36 nmol/kg, n = 6-10

Substance: Ac-CSNLSTCXLGKLSQDLHRLQTYPKTDVGANAP-NH2 [KBP-066A]
- effect on fasting blood glucose levels ([1]; 0.75 nmol/kg q.3.d. (lowest dose), 8 weeks): minor
- tAUC, BW [1, 7]: 6180 ± 67 g∗days^−1
- tAUC, FI [1, 7]: 3815 ± 135∗∗¤ g∗days^−1
- Epididymal AT [1, 7]: 3.7 ± 0.1 g
- Inguinal AT [1, 7]: 4.8 ± 0.4 g
- Perirenal AT [1, 7]: 6.0 ± 0.3 g
- fasting blood glucose levels (tAUC) compared to KBP-066 q.d. ([1]; 3 nmol/kg q.3.d. (highest dose), 8 weeks): significantly improved
- tAUC, BW ([1]; 3 nmol/kg s.c. q.3.d., 8 weeks): 6409 ± 122 g∗days^−1
- tAUC, FI ([1]; 3 nmol/kg s.c. q.3.d., 8 weeks): 2898 ± 61∗∗∗ g∗days^−1
- Epididymal AT ([1]; 3 nmol/kg s.c. q.3.d., 8 weeks): 4.7 ± 0.2 g
- Inguinal AT ([1]; 3 nmol/kg s.c. q.3.d., 8 weeks): 6.3 ± 0.7 g
- Perirenal AT ([1]; 3 nmol/kg s.c. q.3.d., 8 weeks): 6.7 ± 0.4 g
- plasma insulin (tAUC) compared to KBP-066 q.d. ([1]; 8 weeks, 3 nmol/kg q.3.d.): significantly preserved plasma insulin at higher levels
- HbA1c levels compared to vehicle ([1]; 8 weeks): significantly improved
- vehicle-corrected reduction in HbA1c at the end of the study ([1]; 8 weeks): 46%
- OGTT blood glucose iAUC compared to vehicle [1]: significantly reduced
- change of IC50 in 2% HSA compared to 0.01% HSA [2]: 100 fold
- effect on food intake and body weight ([3]; single s.c. 0.5 nmol/kg (lowest dose), n = 6-10): only had a minor effect on both parameters
- body weight change after single injection [3]: still markedly reduced even 96 h post-injection
- duration of effect on body weight [3, 8]: 144 h
- duration of effect on food intake [3, 8]: 120 h
- tAUC, BW ([4]; 1 nmol/kg s.c. q.3.d.): 2584 ± 7∗∗∗ g∗days^−1
- tAUC, FI ([4]; 1 nmol/kg s.c. q.3.d.): 617 ± 10∗∗∗ g∗days^−1
- Epididymal AT ([4]; 1 nmol/kg s.c. q.3.d.): 4.4 ± 1.0 g
- Inguinal AT ([4]; 1 nmol/kg s.c. q.3.d.): 2.8 ± 0.3 g
- Perirenal AT ([4]; 1 nmol/kg s.c. q.3.d.): 3.5 ± 0.9 g
- tAUC, BW ([4]; 2 nmol/kg s.c. q.3.d.): 2452 ± 6∗∗∗¤ g∗days^−1
- tAUC, FI ([4]; 2 nmol/kg s.c. q.3.d.): 518 ± 6∗∗∗¤¤¤ g∗days^−1
- Epididymal AT ([4]; 2 nmol/kg s.c. q.3.d.): 3.9 ± 1.1 g
- Inguinal AT ([4]; 2 nmol/kg s.c. q.3.d.): 1.9 ± 0.5 g
- Perirenal AT ([4]; 2 nmol/kg s.c. q.3.d.): 2.7 ± 0.7∗∗ g
- tAUC, BW ([4]; 4 nmol/kg s.c. q.3.d.): 2458 ± 8∗∗∗ g∗days^−1
- tAUC, FI ([4]; 4 nmol/kg s.c. q.3.d.): 532 ± 10∗∗∗¤¤ g∗days^−1
- Epididymal AT ([4]; 4 nmol/kg s.c. q.3.d.): 4.2 ± 1.2 g
- Inguinal AT ([4]; 4 nmol/kg s.c. q.3.d.): 2.9 ± 1.4 g
- Perirenal AT ([4]; 4 nmol/kg s.c. q.3.d.): 2.8 ± 1.0∗∗ g
- OGTT glucose iAUC compared to vehicle ([4]; OGTT after four weeks, KBP-066A 1, 2, 4 nmol/kg q.3.d.): not statistically significant compared to vehicle

Substance: Ac-CSNLSTCXLGRLSQDLHRLQTYPKTDVGANAP-NH2 [KBP-066]
- HbA1c levels compared to vehicle ([1]; 8 weeks): significantly improved
- vehicle-corrected reduction in HbA1c at the end of the study ([1]; 8 weeks): 31%
- OGTT blood glucose iAUC compared to vehicle [1]: significantly reduced
- change of IC50 in 2% HSA compared to 0.01% HSA [2]: not affected by the difference in HSA concentration
- gastric emptying rate at 30 min ([5]; […] s.c., overnight fasted rats): reduced the gastric emptying rate
- gastric emptying rate at 60 and 120 min ([5]; both doses 0.75 and […] s.c.): significantly did so
- fold lower EC50 than KBP-066A for the AMYR [6]: eight-fold
- body weight change after single injection [3]: completely returned to the baseline after 72 h
